Measles CPE = protection of cells from measles virus. Measles virus-infected cells, CPE protection, absorbance. protection (pct of control), % at 4 µM. AID 841. 140,000 tested, 1.5% active; in the data active = protection mostly above about 24%, no sharp cut-off; inactive = mostly below about 26%
Redox H2O2 prof = compounds producing H2O2 with reducing agent – biochemical, NIH compound library profiling, artefact control for MLSCN library redox annotation, primary screen | DTT-dependent redox cycling H2O2, phenol red/HRP absorbance; 100% = 100 µM peroxide control, 0% = buffer | activation, % at 10 µM | 200,000 tested, 0.03% active;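 active = activation of at least 50% relative to the plate's high and low controls in the primary single-dose screen; inactive = activation below 50%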;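 note: compound incubated with DTT at 0.8 mM final as the reducing agent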
FLuc inhib CS = counter-screen for luciferase assay inhibitors: firefly luciferase inhibition. P08659. ATPLite firefly luciferase biochemical luminescence, 10 min. inhibition, % at 10 µM. 200,000 tested, 1.5% active. AID 1006;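 active = inhibition above about 50% when tested at 10 µM, limit read from the data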
ABCB1 block = human ABCB1 inhibition, ABCG2 as counter-screen; P08183; CCRF-Adr cells, JC-1 efflux, flow cytometry; inhibition, % at 6.6 µM; 190,000 tested, 0.067% active; AID 1326; in the data active = inhibition above about 40%;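 note: 0% = vehicle and 100% = reference inhibitor; higher value means more JC-1 retained so stronger ABCB1 efflux block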
Target sequence (P08183 whole entry, looked up): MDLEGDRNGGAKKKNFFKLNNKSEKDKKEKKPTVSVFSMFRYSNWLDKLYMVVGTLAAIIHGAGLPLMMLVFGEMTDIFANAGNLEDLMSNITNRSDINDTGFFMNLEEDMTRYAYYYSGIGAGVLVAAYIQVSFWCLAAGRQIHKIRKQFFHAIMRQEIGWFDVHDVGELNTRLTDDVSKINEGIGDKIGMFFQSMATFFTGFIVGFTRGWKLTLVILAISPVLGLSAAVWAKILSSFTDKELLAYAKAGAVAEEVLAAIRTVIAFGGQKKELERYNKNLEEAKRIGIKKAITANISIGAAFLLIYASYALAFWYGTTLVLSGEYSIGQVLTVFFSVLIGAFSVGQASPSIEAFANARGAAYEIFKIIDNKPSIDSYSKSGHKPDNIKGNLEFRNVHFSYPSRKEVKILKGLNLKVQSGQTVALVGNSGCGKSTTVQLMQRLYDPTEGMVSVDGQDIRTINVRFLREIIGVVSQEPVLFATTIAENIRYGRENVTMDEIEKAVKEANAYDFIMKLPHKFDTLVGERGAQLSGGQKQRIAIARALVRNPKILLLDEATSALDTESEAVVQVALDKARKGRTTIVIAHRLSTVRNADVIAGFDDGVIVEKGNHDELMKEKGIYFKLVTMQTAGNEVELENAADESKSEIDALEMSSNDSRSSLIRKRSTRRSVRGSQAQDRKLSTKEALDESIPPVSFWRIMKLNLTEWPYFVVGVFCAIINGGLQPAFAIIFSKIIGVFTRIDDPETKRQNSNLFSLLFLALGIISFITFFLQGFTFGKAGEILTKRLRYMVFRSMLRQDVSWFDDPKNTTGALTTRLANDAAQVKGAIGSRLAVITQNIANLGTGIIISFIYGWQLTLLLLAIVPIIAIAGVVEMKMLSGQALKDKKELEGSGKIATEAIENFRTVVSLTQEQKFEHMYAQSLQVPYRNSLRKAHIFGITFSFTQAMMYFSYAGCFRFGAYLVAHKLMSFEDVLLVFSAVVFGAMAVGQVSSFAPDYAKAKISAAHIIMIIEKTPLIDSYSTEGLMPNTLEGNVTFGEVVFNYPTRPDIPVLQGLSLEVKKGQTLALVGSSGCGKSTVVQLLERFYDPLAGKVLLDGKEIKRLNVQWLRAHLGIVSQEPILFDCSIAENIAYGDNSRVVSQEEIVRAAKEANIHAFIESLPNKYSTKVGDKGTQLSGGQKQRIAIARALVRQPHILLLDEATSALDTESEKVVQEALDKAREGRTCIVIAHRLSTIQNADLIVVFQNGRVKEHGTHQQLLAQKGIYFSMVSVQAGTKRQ
ABCG2 block = inhibitors of human ABCG2 transporter, ABCB1 counter-screen; Q9UNQ0; IgMXP3 cells, JC-1 efflux, flow cytometry; inhibition, % at 6.6 µM; 190,000 tested, 0.1% active;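 active = inhibition above 80%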;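 note: 0% = DMSO and 100% = nicardipine control wells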
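System: two drug-resistant human cell lines, ABCG2 and ABCB1; controls: nicardipine high and DMSO low controls; times: 10 min exposure at 25 °C with rotation, no wash; detection: flow cytometry of retained JC-1 fluorescence; read-out basis: percent efflux inhibition, scaled nicardipine 100% to DMSO 0%; doses: one concentration, 6.6 µM final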
FLuc act counter = firefly luciferase counter-screen for stimulation assays | activation factor at 10 µM | AID 1027 | P08659 | ATPlite luciferase biochemical, luminescence, 10 min; 0 = ATP-free wells, 1 = DMSO control | 200,000 tested, under 10 active;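 active = luciferase activation factor, scaled between plate controls, of at least 2 with compound at 10 µM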
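Assay system: Luciferase/luciferin reagent mix; Medium: PBS as buffer for the ATP substrate; Dosing: test compounds dosed from 2 mM stocks in 100% DMSO; Times: 10 min, room temperature; Signal: luminescence from luciferase reaction; Read-out: luciferase activation; Controls: No-ATP low control, compound-free enzyme-plus-ATP high control.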
The depositor's hits bear a star; x = no result shown; + = active, no number. Compounds with a hit are over-represented: about 2.7% of the library has one in this group of screens.

SMILES	Measles CPE	Redox H2O2 prof	FLuc inhib CS	ABCB1 block	ABCG2 block	FLuc act counter
CCNC(=O)c1ccccc1-c1nc(-c2ccccc2Cl)no1	34.7*	0.9	8.1	2.1	5.5	0.9
O=C(Nc1ccc(Cl)cc1)Nc1ccccc1C(=O)NCc1ccco1	37.6*	0.3	7.3	0.4	0.8	0.9
O=C(NC(=S)Nc1ccccc1)c1ccc(-c2ccccc2)cc1	6.0	0.0	9.0	-0.8	-5.5	0.9
Cc1ccc(S(=O)(=O)N2CCN(c3cc4c(cc3[N+](=O)[O-])n(C)c(=O)n4C)CC2)cc1	3.1	-0.3	-7.8	-3.4	2.2	1.1
COCCn1c(SCC(=O)Nc2nc(C)c(Cl)cc2Cl)nc2ccccc21	0.9	1.0	-8.5	2.3	3.3	1.1
Cc1cc(C(=O)Nc2ccc(N3CCOCC3)cc2)c2ccccc2n1	18.0	-0.1	-6.6	0.2	0.1	1.1
Cc1nn(C2CCS(=O)(=O)C2)c(Cl)c1/C=C/C(=O)OCC(=O)c1cc(C)n(-c2ccc(F)cc2)c1C (configuration not stated)	45.7*	0.0	-2.8	13.8	42.9	1
Cc1noc(C)c1COc1cccc(C(=O)NC(C)(C)C)c1	x	-0.8	-0.9	0.6	8.6	1
O=S(=O)(NCCCc1ccccc1)c1ccccc1	34.6*	0.0	-6.5	0.9	2.4	1.1
C/C(=N\NC(=O)COc1ccc(C(C)(C)C)cc1)c1cc2ccccc2o1	8.1	0.0	93.9*	-0.5	-1.1	0.1
COc1ccccc1/C=N/OC(=O)c1ccc(F)cc1	x	1.0	73.8*	0.0	1.2	0.3
O=C(NCc1ccco1)C(=O)NCC1OCCN1S(=O)(=O)c1ccc(Cl)cc1 (configuration not stated)	17.0	0.4	-13.1	0.0	0.7	1.1
Cc1ccc2oc(C(=O)Nc3nnc(C)s3)c(C)c2c1	5.9	0.0	59.0*	0.8	2.2	0.4
COc1cc(OC)c2c(=O)cc(-c3ccccc3)oc2c1	x	0.3	58.0*	1.0	7.7	0.4
Cc1cccc(NC(=O)c2c(C)nn(-c3ccccc3)c2Cl)c1	x	0.3	11.5	0.2	1.8	0.9
O=C(Nc1ccc2c(c1)OCCO2)c1ccccc1F	4.6	-0.3	75.6*	0.7	5.7	0.2
COc1ccc(C(=O)Nc2cc(C(C)=O)c(C)oc2=O)cc1	x	-1.9	17.4	-0.1	3.1	0.8
Clc1cccc(Cl)c1/C=C/c1nc2ccccc2[nH]1	5.4	-0.1	82.1*	2.0	23.7	0.2
O=C(O)c1ccc(CNC(=O)c2ccc(C(F)(F)F)cc2)cc1	x	6.3	-4.9	0.4	3.6	1
Cc1cccc(NC(=O)c2ccc(COc3cccc4ccccc34)o2)n1	7.8	0.4	-3.8	0.1	5.8	1
COc1ccc(-n2nc(C(=O)NCC(=O)NCc3ccco3)c3ccccc3c2=O)c(OC)c1	9.0	0.3	-7.8	0.8	4.2	1.1
O=C(Nc1ccc2c(c1)OCO2)Nc1cnccn1	10.8	2.6	7.5	-0.1	4.7	0.9
CCOc1ccccc1NC(=O)CCC(=O)O	17.3	1.6	-7.3	0.0	0.0	1.1
Cc1ccc(/C=N/c2sc3c(c2C#N)CCC3)o1	4.4	1.9	74.1*	0.2	3.4	0.3
COc1ccc2nc(NC(=O)c3ccc(-c4cccc([N+](=O)[O-])c4)o3)sc2c1	20.7	0.1	0.6	-1.9	-7.0	1
SMILES	Measles CPE	Redox H2O2 prof	FLuc inhib CS	ABCB1 block	ABCG2 block	FLuc act counter
C(=N\Nc1nc2ccccc2[nH]1)/C1CCCCC1	x	0.0	74.0*	0.2	1.3	0.3
O=C(O)CSc1nnc(Cn2nnc3ccccc32)n1CCc1ccccc1	28.3*	0.6	0.4	0.1	0.4	1
Cc1nnc(SCc2cnc(-c3ccc(C(C)C)cc3)s2)n1C	2.5	-0.7	95.2*	-1.7	-0.7	0
COc1cccc(-c2nnc(-c3ccc(C)o3)o2)c1	5.4	-0.7	86.4*	0.4	2.4	0.1
CCCCn1nc2cc(C(=O)NCc3ccc(C(F)(F)F)cc3C(F)(F)F)ccc2c1OCC	+	-3.7	-3.6	1.9	18.3	1
COC(=O)c1ccc(Cn2c(O)c(N=O)c3ccccc32)o1	65.9*	-0.9	-6.1	0.1	0.6	1.1
O=C(COc1ccc(S(=O)(=O)N2CCOCC2)cc1)N1CCCCCC1	x	1.2	-3.1	1.8	2.6	1
CCOc1ccc(OCC)c(NC(=O)CN2CCN(c3cccc(C)c3C)CC2)c1	4.4	-0.8	-8.2	5.0	95.0*	1.1
O=C(C1CCCO1)N1CCN(c2ccc(F)cc2)CC1 (configuration not stated)	22.9	3.0	-1.6	0.1	0.4	1
COc1cccc(NC(=O)N(CCCN2CCOCC2)C(C)c2cc3ccccc3o2)c1 (configuration not stated)	18.4	0.2	-6.3	3.7	6.0	1.1
CC(C)CC(c1nnnn1C1CCCC1)N1CCN(c2ccccc2F)CC1 (configuration not stated)	41.7*	0.0	-2.7	0.5	-0.1	1
Cc1nn(C)c(=O)n1-c1ccccc1	x	-1.6	-1.8	-0.8	-1.0	1
CC(CN1CCOCC1)OC(=O)c1ccccc1Br (configuration not stated)	55.8*	-1.5	1.9	0.4	19.7	1
CC1Cc2cc(-c3csc(NC(=O)Cc4cccs4)n3)ccc2N1S(C)(=O)=O (configuration not stated)	101.6*	1.1	-2.7	1.3	4.6	1
COc1ccc(-n2c(C)cc(SC)c(C(C)=O)c2=S)cc1	97.5*	0.1	3.5	0.2	1.1	1
Cc1ccc(NC(=O)c2ccccc2)s1	11.6	3.0	76.1*	0.0	3.0	0.2
CCCCC(=O)Nc1ccccc1C(=O)N1CCOCC1	37.1*	2.7	-3.6	-0.1	-0.4	1
C#CCOCCOCCOCCNc1nc(N2CCN(C(=O)[C@H](Cc3cc4ccccc4[nH]3)n3cc([C@@H](N)C(C)CC)nn3)CC2)nc(N2CCN(C(=O)[C@H](Cc3cc4ccccc4[nH]3)n3cc([C@@H](N)CC(C)C)nn3)CC2)n1 (some centres not stated)	x	0.2	-7.1	-0.2	-1.0	1.1
CCOc1cc(/C=N/Nc2ncnc(Cl)c2N)ccc1O	7.2	-1.1	65.1*	0.2	3.2	0.3
Cc1nc2c3ccccc3[nH]c(=O)n2n1	68.2*	3.0	-6.1	0.1	2.1	1.1
Cc1nc2nc(C)c(CCC(=O)N3CCc4ccccc43)c(C)n2n1	6.1	0.4	-6.0	0.3	1.7	1.1
NS(=O)(=O)c1cc(C(=O)OCC(=O)c2ccc3c(c2)OCCO3)ccc1Cl	x	-1.1	91.8*	1.8	10.0	0.1
CC(C)CC1CC(C)(c2csc(NNC(=O)c3ccccc3)n2)OC1=O (configuration not stated)	x	-0.9	-3.8	-1.0	-5.2	1
CC(C)C(=O)NCc1cc(-c2ccccc2)no1	x	-0.2	-7.7	0.0	-1.0	1.1
COc1ccccc1/C=N/NC(=O)c1ccc(Br)cc1	x	-0.7	35.2	-2.5	18.2	0.6
NNC(=O)/C=C/c1ccc(Cl)cc1Cl	x	-0.3	11.0	0.0	0.1	0.9
CCOc1ccc2ncc(S(=O)(=O)c3ccc(C)cc3)c(N3CCC4(CC3)OCCO4)c2c1	2.5	0.6	-7.8	5.5	5.9	1.1
